Measured values taken from publication PMC7350150 (Neoplasia (New York, N.Y.), 2020).
“Also recorded” adds a separate entry of the source.

Columns and labels:
[1] = Brain penetration of PARP inhibitors in mice; assay type: in vivo, male C57 mice; settings: for Kp: po, AUC1-4h
[2] = system: MDA-MB-436 breast cancer xenograft; experiment: MDA-MB-436 breast cancer xenograft efficacy; assay type: in vivo, BALB/c nude mice; settings: for tumor relapse at day 89: two months after treatment terminated
Procedure, shortened: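 MDA-MB-436 cells at 2.5 × 10⁷ cells/mL in 1:1 PBS/Matrigel, implanted subcutaneously in the right front flank of 6–8-week female BALB/c nude mice. At ~130 mm³, mice stratified into six groups of nine. Oral BID dosing for 28 days: vehicle (0.5% methylcellulose), test compound from 1.6 mg/kg, or a comparator PARP inhibitor at 25 or 50 mg/kg. Tumours followed to day 89.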

[3] = system: intracellular PAR levels in HeLa cells; experiment: Inhibition of H2O2-induced PAR synthesis; assay type: cell-based; settings: Homo sapiens, 18 h, read-out: IC50 of intracellular PARP activity
[4] = system: intracellular PARP activity in H2O2-treated SF-295 cells; experiment: Inhibition of H2O2-induced PAR synthesis; assay type: cell-based; settings: Homo sapiens, SF-295, read-out: IC50 of intracellular PARP activity
Procedure, shortened: (§1)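 Cells seeded at 5000/well in DMEM with 10% FBS. After 4 h, test compound added as eight serial dilutions (0.02–200 nM final) in 0.1% DMSO for 18 h. DNA damage induced with 200 μM H₂O₂ at 37 °C for 5 min. Cells fixed in ice-cold methanol at −20 °C and stained overnight at 4 °C with anti-PAR mAb, Alexa 488 secondary and DAPI. Nuclear PAR intensity imaged; IC50 taken from residual activity.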

[5] = system: intracellular PARP activity in H2O2-treated GL261 cells; experiment: Inhibition of H2O2-induced PAR synthesis; assay type: cell-based, murine; settings: Mus musculus, GL261, read-out: IC50 of intracellular PARP activity
Procedure, shortened: as §1

PK study in healthy mice = assay type: in vivo, Mouse
Procedure, shortened: (§2)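 Healthy animals given a single dose. Mouse: 10 mg/kg p.o. or 1 mg/kg i.v. Rat: 5 mg/kg p.o. or 2 mg/kg i.v. Dog: 2 mg/kg p.o. or 1 mg/kg i.v. Plasma deproteinised with acetonitrile containing internal standard and centrifuged at 14,000 rpm for 8 min. Drug measured by LC–MS/MS. Dosing solutions analysed to confirm the actual dose given.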

PK study in rat = assay type: in vivo
Procedure, shortened: as §2

PK study in dog = assay type: in vivo
Procedure, shortened: as §2

[6] = QWBA tissue distribution of [14C] pamiparib; assay type: in vivo, Long-Evans rats; settings: rats, single oral 5 mg/kg, 24 h post treatment
[7] = Brain penetration after intravenous administration, Kpuu; assay type: in vivo, SD rats; settings: male, Sprague-Dawley, rat, brain and plasma (unbound), 1 mg/kg
Human BCRP = Human BCRP (Homo sapiens, UniProt Q9UNQ0); experiment: ATP-dependent uptake activity, BCRP substrate test; assay type: in vitro ADME; settings: 0.5 μM to 30 μM; uptake ratio ≥ 2-fold is positive
Human BCRP, sequence (Q9UNQ0 whole entry): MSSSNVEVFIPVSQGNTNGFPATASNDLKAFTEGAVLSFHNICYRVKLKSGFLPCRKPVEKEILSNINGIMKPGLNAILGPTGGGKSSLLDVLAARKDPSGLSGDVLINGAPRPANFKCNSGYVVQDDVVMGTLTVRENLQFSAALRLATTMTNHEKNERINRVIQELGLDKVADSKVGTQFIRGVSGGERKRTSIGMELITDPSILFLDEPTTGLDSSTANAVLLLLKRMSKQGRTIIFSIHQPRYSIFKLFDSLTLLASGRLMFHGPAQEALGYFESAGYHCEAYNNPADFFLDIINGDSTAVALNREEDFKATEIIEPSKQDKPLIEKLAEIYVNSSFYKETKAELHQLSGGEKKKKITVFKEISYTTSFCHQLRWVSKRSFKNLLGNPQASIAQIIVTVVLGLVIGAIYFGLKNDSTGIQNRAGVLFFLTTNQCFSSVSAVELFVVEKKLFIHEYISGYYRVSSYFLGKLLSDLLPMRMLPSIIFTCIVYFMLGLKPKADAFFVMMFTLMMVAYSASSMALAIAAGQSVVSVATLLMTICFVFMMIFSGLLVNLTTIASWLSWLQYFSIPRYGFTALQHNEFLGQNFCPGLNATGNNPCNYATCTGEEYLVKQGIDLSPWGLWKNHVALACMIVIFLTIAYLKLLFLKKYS

P-gp = P-gp (Homo sapiens, UniProt P08183); experiment: P-gp efflux activity in MDCKII-MDR1 cell monolayer; assay type: in vitro ADME; settings: 1 µM and 10 µM; ER > 2 and decrease to < 50% with inhibitor suggests substrate
P-gp, sequence (P08183 whole entry): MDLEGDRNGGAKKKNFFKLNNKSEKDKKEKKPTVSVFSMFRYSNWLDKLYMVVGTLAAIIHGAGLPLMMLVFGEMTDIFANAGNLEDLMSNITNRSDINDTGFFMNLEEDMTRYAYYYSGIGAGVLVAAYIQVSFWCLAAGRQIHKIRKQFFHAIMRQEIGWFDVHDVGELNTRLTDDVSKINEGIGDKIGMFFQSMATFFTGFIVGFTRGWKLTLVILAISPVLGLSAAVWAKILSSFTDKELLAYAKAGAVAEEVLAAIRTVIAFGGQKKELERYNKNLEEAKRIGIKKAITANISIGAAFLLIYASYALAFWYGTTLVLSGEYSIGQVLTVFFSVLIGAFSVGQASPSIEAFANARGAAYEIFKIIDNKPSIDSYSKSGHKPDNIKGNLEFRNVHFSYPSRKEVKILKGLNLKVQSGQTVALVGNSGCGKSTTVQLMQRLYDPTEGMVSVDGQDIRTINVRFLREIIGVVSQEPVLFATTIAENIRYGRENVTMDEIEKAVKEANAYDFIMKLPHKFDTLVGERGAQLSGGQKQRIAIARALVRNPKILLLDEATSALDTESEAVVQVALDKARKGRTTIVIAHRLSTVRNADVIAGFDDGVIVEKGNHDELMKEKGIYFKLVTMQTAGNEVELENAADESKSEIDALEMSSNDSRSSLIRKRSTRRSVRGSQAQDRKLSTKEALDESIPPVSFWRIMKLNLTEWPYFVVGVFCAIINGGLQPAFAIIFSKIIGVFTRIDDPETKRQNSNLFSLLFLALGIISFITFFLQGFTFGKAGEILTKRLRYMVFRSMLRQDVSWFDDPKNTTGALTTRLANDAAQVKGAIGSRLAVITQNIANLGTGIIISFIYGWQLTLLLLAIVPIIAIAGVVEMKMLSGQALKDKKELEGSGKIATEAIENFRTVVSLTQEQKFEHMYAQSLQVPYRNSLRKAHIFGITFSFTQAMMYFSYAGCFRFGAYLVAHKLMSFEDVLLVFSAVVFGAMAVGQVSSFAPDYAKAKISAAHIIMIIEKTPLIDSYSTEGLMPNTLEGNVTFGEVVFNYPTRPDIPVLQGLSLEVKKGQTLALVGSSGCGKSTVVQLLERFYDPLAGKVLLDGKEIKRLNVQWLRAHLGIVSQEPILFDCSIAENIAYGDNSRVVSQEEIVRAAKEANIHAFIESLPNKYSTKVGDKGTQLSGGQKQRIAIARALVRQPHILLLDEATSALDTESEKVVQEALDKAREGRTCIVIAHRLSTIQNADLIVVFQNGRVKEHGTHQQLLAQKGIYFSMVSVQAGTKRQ

[8] = PK/PD in MDA-MB-436 xenograft; assay type: in vivo, mice; settings: BALB/c nude, mouse, tumor, oral, 5.45 mg/kg
[9] = system: PARylation in MDA-MB-436 xenograft tumors; experiment: PK/PD in MDA-MB-436 xenograft; assay type: in vivo, mice; settings: single dose 5.45, first 12 h
[10] = system: intracranial H209 xenograft; experiment: Intracranial H209 xenograft survival; assay type: in vivo, BALB/c nude mice; settings: pamiparib 3 mg/kg BID day 1–21, 29–49; TMZ 50 mg/kg; combination TMZ 50 mg/kg plus pamiparib 0.75 mg/kg BID
[11] = system: PARylation in brain tumors, intracranial H209 xenograft; experiment: Brain penetration and PD in intracranial H209 xenograft; assay type: in vivo, mice; settings: single dose 3 mg/kg p.o., 4 h after treatment
[12] = system: GL261 syngeneic intracranial glioma; experiment: GL261 syngeneic intracranial glioma model survival; assay type: in vivo, Mice; settings: single agent 9 mpk
SNB-19 = experiment: Pamiparib and TMZ combination, anti-proliferation; assay type: cell-based; settings: Homo sapiens, SNB-19, read-out: EC50 of TMZ single agent
SF-295 = experiment: Pamiparib and TMZ combination, anti-proliferation; assay type: cell-based; settings: Homo sapiens, SF-295, read-out: EC50 of TMZ single agent
T98G = experiment: Pamiparib and TMZ combination, anti-proliferation; assay type: cell-based; settings: Homo sapiens, read-out: EC50 of TMZ single agent
SF-539 = experiment: Pamiparib and TMZ combination, anti-proliferation; assay type: cell-based; settings: Homo sapiens, SF-539, read-out: EC50 of TMZ single agent
U-118MG = experiment: Pamiparib and TMZ combination, anti-proliferation; assay type: cell-based; settings: Homo sapiens, read-out: EC50 of TMZ single agent
U251 = experiment: Pamiparib and TMZ combination, anti-proliferation; assay type: cell-based; settings: Homo sapiens, U-251, read-out: EC50 of TMZ single agent
LN-229 = experiment: Pamiparib and TMZ combination, anti-proliferation; assay type: cell-based; settings: Homo sapiens, LN-229, read-out: EC50 of TMZ single agent
U87-MG = experiment: Pamiparib and TMZ combination, anti-proliferation; assay type: cell-based; settings: Homo sapiens, U-87 MG, read-out: EC50 of TMZ single agent
NCI-H2227 = experiment: Pamiparib and TMZ combination, anti-proliferation; assay type: cell-based; settings: read-out: EC50 of TMZ single agent
DMS153 = experiment: Pamiparib and TMZ combination, anti-proliferation; assay type: cell-based; settings: Homo sapiens, DMS-153, read-out: EC50 of TMZ single agent
NCI-H1048 = experiment: Pamiparib and TMZ combination, anti-proliferation; assay type: cell-based; settings: Homo sapiens, NCI-H1048, read-out: EC50 of TMZ single agent
NCI-H209 = experiment: Pamiparib and TMZ combination, anti-proliferation; assay type: cell-based; settings: Homo sapiens, NCI-H209, read-out: EC50 of TMZ single agent
NCI-H1436 = experiment: Pamiparib and TMZ combination, anti-proliferation; assay type: cell-based; settings: Homo sapiens, NCI-H1436, read-out: EC50 of TMZ single agent
NCI-H2286 = experiment: Pamiparib and TMZ combination, anti-proliferation; assay type: cell-based; settings: Homo sapiens, NCI-H2286, read-out: EC50 of TMZ single agent
NCI-H69 = experiment: Pamiparib and TMZ combination, anti-proliferation; assay type: cell-based; settings: Homo sapiens, NCI-H69, read-out: EC50 of TMZ single agent
[13] = system: intracranial H209-TR xenografts; experiment: Intracranial H209-TR xenograft survival; assay type: in vivo, BALB/c nude mice; settings: same treatment schedule as intracranial H209
[14] = male, C57, mouse, brain and plasma, Brain/Plasma, single p.o. dose: Pamiparib 10, Talazoparib 3, Olaparib 50, Niraparib 50 mg/kg
[15] = single p.o. dose: Pamiparib 10, Talazoparib 3, Olaparib 50, Niraparib 50 mg/kg
[16] = mouse, plasma, intravenous, 1 mg/kg
[17] = Rat, 5 mg/kg p.o. or 2 mg/kg i.v.

SMILES: NC(=O)c1cccc2cn(-c3ccc([C@@H]4CCCNC4)cc3)nc12 [Niraparib, niraparib]
- Kp at 1 h ([1]; male, C57, mouse, brain and plasma, oral, Brain/Plasma, concentration, 1 h, single p.o. dose: Pamiparib 10, Talazoparib 3, Olaparib 50, Niraparib 50 mg/kg): 0.06
- Kp at 2 h ([1]; male, C57, mouse, brain and plasma, oral, Brain/Plasma, concentration, 2 h, single p.o. dose: Pamiparib 10, Talazoparib 3, Olaparib 50, Niraparib 50 mg/kg): 0.08
- Kp at 4 h ([1]; male, C57, mouse, brain and plasma, oral, Brain/Plasma, concentration, 4 h, single p.o. dose: Pamiparib 10, Talazoparib 3, Olaparib 50, Niraparib 50 mg/kg): 0.14
- Kp [1, 14]: 0.09
- AUC1-4h, Brain [1, 15]: 1849 ng·h/g

SMILES: O=C(c1cc(Cc2n[nH]c(=O)c3ccccc23)ccc1F)N1CCN(C(=O)C2CC2)CC1 [Olaparib, olaparib, reference compound]
- AUC1-4h, Brain [1, 15]: 56 ng·h/g
- objective responses ([2]; olaparib high-dose group (50 mg/kg, BID)): 100%
- tumor relapse at day 89 ([2]; olaparib 25 mg/kg BID): tumor relapse was observed

SMILES: C[C@]12CCCN1CC1=NNC(=O)c3cc(F)cc4[nH]c2c1c34 [Pamiparib]
- IC50 [3]: 0.00024 µM
- IC50 [4]: 0.00017 µM
- IC50 [5]: 0.00025 µM
- AUC 0-inf/Dose (PK study in healthy mice; Mouse, 10 mg/kg p.o. or 1 mg/kg i.v.): 552 ± 194 ng.h/mL per mg/kg
- half-life (PK study in healthy mice; mouse, plasma): 3.2 ± 0.5 h
- Vd (PK study in healthy mice; [16]): 5.7 ± 0.5 L/kg
- clearance (PK study in healthy mice; [16]): 29.9 ± 2.4 mL/min/kg
- bioavailability (PK study in healthy mice; mouse, plasma, oral): 99 ± 35%
- AUC 0-inf/Dose (PK study in rat; [17]): 694 ± 124 ng.h/mL per mg/kg
- clearance (PK study in rat; [17]): 22.7 ± 2.8 mL/min/kg
- half-life (PK study in rat; rat, plasma): 5.5 ± 0.8 h
- Vd (PK study in rat; rat, plasma, intravenous, 2 mg/kg): 6.9 ± 0.7 L/kg
- bioavailability (PK study in rat; rat, plasma, oral): 94 ± 17%
- AUC 0-inf/Dose (PK study in dog; Dog, 2 mg/kg p.o. or 1 mg/kg i.v.): 800 ± 95 ng.h/mL per mg/kg
- half-life (PK study in dog; dog, plasma): 3.6 ± 1.9 h
- Vd (PK study in dog; dog, plasma, intravenous, 1 mg/kg): 2.1 ± 0.2 L/kg
- bioavailability (PK study in dog; dog, plasma, oral): 73 ± 4%
- drug concentration in brain ([1]; maintained for 4 h post treatment): > 100 ng/g
- Kp [1, 14]: 0.18
- AUC1-4h, Brain [1, 15]: 820 ng·h/g
- drug concentration in the brain as share of the detected plasma level [6]: approximately 20%
- Kp [7]: 0.158
- BCRP substrate assessment (Human BCRP): not a substrate of P-gp or BCRP
- P-gp substrate assessment (P-gp): not a substrate of P-gp or BCRP
- objective responses ([2]; day 29, lowest dose 1.6 mg/kg BID): 100%
- objective responses (PR plus CR) ([2]; day 29, pamiparib oral, BID for 28 days, doses from 1.6 mg/kg): 100%
- tumor relapse at day 89 ([2]; pamiparib lowest dose 1.6 mg/kg): tumor relapse was observed
- concentration at 4 h [8]: ~800 nM
- intra-tumor concentration [9]: > 0.5 µmol/kg
- median survival [10]: 26.5 days
- inhibition of PARylation in brain tumors [11]: complete inhibition of PARylation; also recorded: completely inhibited
- median survival [12]: 21 days

SMILES: Cn1nnc2c(C(N)=O)ncn2c1=O [TMZ, Temozolomide]
- EC50 (SNB-19): > 300 µM
- EC50 (SF-295): > 300 µM
- EC50 (T98G): > 300 µM
- EC50 (SF-539): 80 µM
- EC50 (U-118MG): > 300 µM
- EC50 (U251): 32 µM
- EC50 (LN-229): > 300 µM
- EC50 (U87-MG): > 300 µM
- EC50 (NCI-H2227): 576 µM
- EC50 (DMS153): 60 µM
- EC50 (NCI-H1048): 153 µM
- EC50 (NCI-H209): 63 µM
- EC50 (NCI-H1436): > 300 µM
- EC50 (NCI-H2286): 182 µM
- EC50 (NCI-H69): 15 µM
- median survival [10]: 75 days
- median survival [13]: 24 days

SMILES: Cn1ncnc1[C@H]1c2n[nH]c(=O)c3cc(F)cc(c23)N[C@@H]1c1ccc(F)cc1 [Talazoparib, talazoparib]
- AUC1-4h, Brain [1, 15]: 85 ng·h/g
